From ChEMBL document CHEMBL1275331, “Discovery of a novel 5-HT(3) antagonist/5-HT(1A) agonist 3-amino-5,6,7,8-tetrahydro-2-{4-[4-(quinolin-2-yl)piperazin-1-yl]butyl}quinazolin-4(3H)-one (TZB-30878) as an orally bioavailable agent for irritable bowel syndrome” (J Med Chem, 2010) come the findings set out here.

Activity calls are given as the source filed them. No cut-off for these calls is given here. Where only a bound is given, the exact number is not on record here.

As usually defined, the Emax is the maximal effect, on the per cent scale that the assay sets. As usually defined, the inhibition is the percentage by which the read-out fell short of the control. As a reminder, the IC50 is the concentration that gives 50% inhibition. A word on the inhibition in vivo: it is the drop in the measured response relative to a control, in per cent. Usually EC50 stands for the concentration that produces a half-maximal response.

The target of experiment [1] is T1, 5-hydroxytryptamine receptor 1A (Homo sapiens) (UniProt P08908).
T1 sequence (whole entry): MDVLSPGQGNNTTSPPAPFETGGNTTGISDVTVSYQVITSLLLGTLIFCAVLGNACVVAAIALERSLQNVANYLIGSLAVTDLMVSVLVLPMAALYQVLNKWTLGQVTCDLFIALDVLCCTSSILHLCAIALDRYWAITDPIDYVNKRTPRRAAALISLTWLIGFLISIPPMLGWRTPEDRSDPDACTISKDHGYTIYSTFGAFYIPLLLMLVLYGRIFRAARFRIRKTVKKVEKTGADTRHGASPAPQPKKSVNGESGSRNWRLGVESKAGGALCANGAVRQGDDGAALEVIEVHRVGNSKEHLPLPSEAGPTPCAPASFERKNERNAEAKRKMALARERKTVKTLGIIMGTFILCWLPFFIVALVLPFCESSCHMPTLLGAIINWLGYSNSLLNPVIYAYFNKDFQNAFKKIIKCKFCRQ
As to the kind of experiment: Agonist activity at human cloned 5HT1A receptor expressed in CHO cells assessed as stimulation of [35S]GTPgammaS binding at 900 uL after 30 mins by liquid scintillation counting. It counts as functional, cell-based. In a few lines: (§1)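 Membranes from CHO cells expressing human 5-HT1A were diluted in 20 mM HEPES/3 mM MgCl2/120 mM NaCl, pH 7.4. They were preincubated with 20 μM GDP and test drug for 20 min at 30 °C, then held on ice for 15 min. [35S]GTPγS (100 pM) was added for 30 min at 30 °C. Samples were filtered, washed with cold HEPES/MgCl2 buffer, and bound radioactivity counted; EC50 and Emax reported.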
A general note: GTPγS resists hydrolysis and so accumulates on activated G proteins.

Experiment [2] has as its system Rattus norvegicus. Nature of the experiment: Induction of 5HT1A receptor-mediated behavioral activity in rat assessed as appearance of flat body posture at 10 mg/kg, iv after 30 mins. The format is functional, organism-based. Set-up: dose 10 mg/kg. In a few lines: (§2)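 Rats were conditioned to test procedures over 2 weeks and acclimated to the test cage for 1 h. Vehicle was saline containing diluted HCl. Lower lip retraction and flat body posture were scored on a 0–3 scale at 5, 10, 20 and 30 min after dosing.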

The target in experiment [3] is T2, 5-hydroxytryptamine receptor 3A (Cavia porcellus) (UniProt O70212).
T2 sequence (whole entry): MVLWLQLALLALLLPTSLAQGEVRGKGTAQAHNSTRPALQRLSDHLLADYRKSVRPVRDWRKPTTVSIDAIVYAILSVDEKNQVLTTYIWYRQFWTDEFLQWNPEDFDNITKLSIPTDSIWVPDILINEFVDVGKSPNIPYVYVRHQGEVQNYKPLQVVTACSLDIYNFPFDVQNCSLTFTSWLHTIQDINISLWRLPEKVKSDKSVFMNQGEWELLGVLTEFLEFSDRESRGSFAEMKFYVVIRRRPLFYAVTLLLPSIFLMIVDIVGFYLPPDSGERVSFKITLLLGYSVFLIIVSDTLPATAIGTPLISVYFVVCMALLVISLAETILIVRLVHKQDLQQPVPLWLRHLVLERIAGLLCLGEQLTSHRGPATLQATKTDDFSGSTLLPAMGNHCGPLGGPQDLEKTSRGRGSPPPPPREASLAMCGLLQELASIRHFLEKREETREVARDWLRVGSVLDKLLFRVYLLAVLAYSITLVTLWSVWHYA
As to the kind of experiment: Inhibition of 5HT3 receptor-mediated contraction of guinea pig ileum at 0.1 umol/L after 20 mins relative to control. The format is tissue-based. In a few lines:
(§3)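 Ileum strips in Tyrode solution at 37 °C, gassed 5% CO2/95% O2, isotonic contractions under 1 g load. After at least 3 stable contractions to 10 μM 2-methyl-5-HT, tissue exposed to compound or DMSO vehicle for 20 min, then 10 μM 2-methyl-5-HT re-added; contraction expressed as % inhibition of control.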

The target of experiment [4] is T2, 5-hydroxytryptamine receptor 3A (Cavia porcellus). As to the kind of experiment: Inhibition of 5HT3 receptor-mediated contraction of guinea pig ileum at 1 umol/L after 20 mins relative to control. It counts as tissue-based. In a few lines: as §3
Experiment [5] has as its target T3, 5-hydroxytryptamine receptor 1A (Homo sapiens, UniProt P08908).
T3 sequence (P08908 whole entry): T1 sequence (whole entry)
Nature of the experiment: Displacement of [3H]8-OH-DPAT from human 5HT1A receptor expressed in CHO cells by liquid scintillation counting. It counts as cell-based. In a few lines:
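CHO-cell membranes with human 5-HT1A were incubated with 0.25 nmol/L [3H]8-OH-DPAT (final) for 60 min at 27 °C. Buffer: 50 mM Tris-HCl, 10 mM MgSO4, 0.5 mM EDTA, 0.1% ascorbic acid, pH 7.4. Compound came from 270 μmol/L DMSO stock, diluted in buffer. Filtration was through GF/C presoaked in 0.3% polyethyleneimine, with two cold Tris washes. Run in duplicate or triplicate; percent inhibition of binding calculated.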
In general terms: In a radioligand displacement assay an active substance lowers the binding of a labelled ligand.

In experiment [6] the test system is Rattus norvegicus. As to the kind of experiment: […] activity in rat assessed as inhibition of 5HT-induced bradycardia at 100 ug/kg, iv by von Benzold-Jarisch reflex assay. It counts as functional.
Experiment [7] addresses T3, 5-hydroxytryptamine receptor 1A. As to the kind of experiment: Agonist activity at human cloned 5HT1A receptor expressed in CHO cells assessed as stimulation of [35S]GTPgammaS binding after 30 mins by liquid scintillation counting. It counts as functional, cell-based. In a few lines:
as §1

In experiment [8] the test system is Rattus norvegicus. Nature of the experiment: Effect on 5HT1A receptor-mediated hypothermic effect in rat assessed as change in rectal temperature at 10 mg/kg, iv after 30 mins. Set-up: dose 10 mg/kg. The format is functional, organism-based. In a few lines: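 Rats were conditioned over 2 weeks and acclimated to the cage for 1 h before dosing (vehicle: saline with diluted HCl). Rectal temperature was recorded with a thermistor probe inserted 3 cm, before and 30 min after administration. The change in temperature was reported.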

In experiment [9] the test system is Rattus norvegicus. As to the kind of experiment: Induction of 5HT1A receptor-mediated lower lip retraction behavior in rat at 10 mg/kg, iv after 30 mins. It counts as functional, organism-based. On the set-up: dose 10 mg/kg. In a few lines:
as §2

Experiment [10] deals with T4, 5-hydroxytryptamine receptor 3A (Homo sapiens, UniProt P46098).
T4 sequence (P46098 whole entry): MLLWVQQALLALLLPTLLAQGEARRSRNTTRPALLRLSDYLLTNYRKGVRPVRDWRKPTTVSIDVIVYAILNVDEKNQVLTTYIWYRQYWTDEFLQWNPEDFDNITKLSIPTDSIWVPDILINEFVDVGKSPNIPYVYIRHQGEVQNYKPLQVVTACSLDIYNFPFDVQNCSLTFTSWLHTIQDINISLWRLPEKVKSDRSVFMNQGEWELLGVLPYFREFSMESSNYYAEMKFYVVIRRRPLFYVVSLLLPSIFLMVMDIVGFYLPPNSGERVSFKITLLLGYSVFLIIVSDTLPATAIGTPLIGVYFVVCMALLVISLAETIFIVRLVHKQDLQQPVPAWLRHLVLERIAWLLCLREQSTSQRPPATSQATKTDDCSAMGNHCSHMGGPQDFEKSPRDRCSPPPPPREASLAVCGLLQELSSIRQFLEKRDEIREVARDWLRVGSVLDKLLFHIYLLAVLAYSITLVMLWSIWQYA
Nature of the experiment: Displacement of [3H]BRL-43694 from human 5HT3 receptor expressed in HEK293 cells by liquid scintillation counting. The format is cell-based. In a few lines: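 HEK-293 membranes expressing human 5-HT3 were incubated with 0.5 nmol/L [3H]BRL-43694 (final) for 60 min at 25 °C. Buffer: 50 mM Tris-HCl, 5 mM MgCl2, 1 mM EDTA, pH 7.5. Compound came from 270 μmol/L DMSO stock, diluted in buffer. Filtration was through GF/B presoaked in 0.5% polyethyleneimine, with two cold Tris washes. Run in duplicate or triplicate; percent inhibition calculated.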

For `Cc1cc(N2CCN(CCCCc3nc4c(c(=O)n3N)CCCC4)CC2)nc2ccccc12`, the Emax in experiment [1] was 93.5%. In addition, the result in the experiment on Rattus norvegicus [2], with Rattus norvegicus [8] and in the experiment on Rattus norvegicus [9] was inactive. The inhibition in experiment [3] amounted to 97.1%; in [4], 100%. Also, the figures for the IC50 in [5] and in experiment [10] were under 10 nM and 59.1 nM, respectively. Also, in the experiment with Rattus norvegicus [6], the inhibition in vivo at 0.1 mg/kg came to 64.5%. Moreover, the EC50 in experiment [7] was 13.7 nM.
